ChEMBL document CHEMBL1135644, “Effect of spermine conjugation on the cytotoxicity and cellular transport of acridine” (J Med Chem, 2002)
Each block holds one molecule with its values, some of them ahead of it.

Experiments:
CHO [1] = experiment: Cellular uptake of conjugates in CHO cells at a concentration of 1.25 uM (+/-15% SEM); assay type: functional, cell-based; conditions: Cricetulus griseus
Procedure, shortened: (§1)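 Conjugates added 24 h after seeding (1 × 10^5 cells/mL, RPMI 1640 with 10% FCS and 2 mM aminoguanidine; proline added for CHO-MG) and left for 24 h. Cells were washed in 0.14 M NaCl, sonicated in 0.2 N HClO4/2 M NaCl and held 16 h at 4 °C. Conjugate in the supernatant was measured by fluorimetry against standards and expressed per mg protein (Folin). Mean of three determinations (±15%).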

CHO [2] = experiment: In vitro 50% cell growth inhibition by the compound in CHO cells; assay type: functional, cell-based; conditions: Cricetulus griseus
Procedure, shortened: (§2)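 CHO or CHO-MG cells were trypsinized and plated singly at 2 × 10^3 cells/mL in RPMI 1640/10% FCS with 2 mM aminoguanidine (proline for CHO-MG). Conjugates were added after overnight incubation, with 48 h exposure. Growth was read by MTT formazan absorbance at 540 nm relative to untreated controls. The value is the concentration giving 25% or 50% growth inhibition.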

CHO-MG [3] = experiment: Cellular uptake of conjugates in CHO-MG cells at a concentration of 10 uM (+/-15% SEM); assay type: functional, cell-based; conditions: Cricetulus griseus; procedure, shortened: as §1
L1210 [4] = experiment: In vitro 25% cell growth inhibition by the compound in L1210 cells with 5 mM DFMO addition; assay type: functional; conditions: Mus musculus
Procedure, shortened: (§3)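 L1210 cells were seeded at 5 × 10^4 cells/mL, and conjugate plus 5 mM DFMO were added at seeding with 2 mM aminoguanidine present. After 48 h, growth was read by MTT at 540 nm relative to DFMO-only controls.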

L1210 [5] = experiment: Inhibition of [14C]SPD uptake by the compound in 5 min initial rate transport assay in L1210 cells; assay type: functional, cell-based, Mus musculus
CHO [6] = experiment: Cellular uptake of conjugates in CHO cells at a concentration of 10 uM (+/-15% SEM); assay type: functional, cell-based; conditions: Cricetulus griseus; procedure, shortened: as §1
L1210 [7] = experiment: Cellular uptake of conjugates in L1210 cells (control) at a concentration of 10 uM (+/-15% SEM); assay type: functional, cell-based; conditions: Mus musculus
Procedure, shortened: (§4)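 L1210 cells were seeded at 2 × 10^5 cells/mL with conjugate added at seeding, in medium containing 2 mM aminoguanidine, and cultured 24 h. Washed cells were extracted in 0.2 N HClO4/2 M NaCl for 16 h at 4 °C. Intracellular conjugate was quantified by fluorimetry and expressed as nmol/mg protein. Mean of three determinations (±15%).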

L1210 [8] = experiment: In vitro 50% cell growth inhibition by the compound in L1210 cells with 5 mM DFMO addition; assay type: functional, cell-based; conditions: Mus musculus; procedure, shortened: as §3
Nucleic Acid = experiment: Drug concentration required to produce 50% inhibition of fluorescence bound ethidium to CT-DNA (1.26:1) (+/-SEM 5%); assay type: functional; conditions: Bos taurus
Procedure, shortened: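 Ethidium displacement: 1 μM CT-DNA with 1.26 μM ethidium bromide; conjugate stock added serially. Fluorescence was read at excitation 546 nm and emission 595 nm. The value is the conjugate concentration cutting DNA-bound ethidium fluorescence by 50%. Mean of three determinations (±5%).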

L1210 [9] = experiment: In vitro 25% cell growth inhibition by the compound in L1210 cells; assay type: functional; conditions: Mus musculus
Procedure, shortened: (§5)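 L1210 cells were seeded at 5 × 10^4 cells/mL with conjugate added at seeding, in medium with 2 mM aminoguanidine, for 48 h exposure. Growth was measured by MTT absorbance at 540 nm relative to untreated controls.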

[10] = Ratio of cellular uptake in CHO cells to that of CHO-MG cells at 1.25 uM; assay type: functional
L1210 [11] = experiment: In vitro 50% cell growth inhibition by the compound in L1210 cells; assay type: functional, cell-based; conditions: Mus musculus; procedure, shortened: as §5
L1210 [12] = experiment: Cellular uptake of conjugates in L1210 cells pretreated with 5 mM DFMO at a concentration of 10 uM (+/-15% SEM); assay type: functional, cell-based; conditions: Mus musculus
Procedure, shortened: (§6)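 L1210 cells were seeded at 10^5 cells/mL in medium with 5 mM DFMO, and conjugates were added 24 h later. Cells were harvested after a further 24 h, extracted in 0.2 N HClO4/2 M NaCl and assayed by fluorimetry, expressed per mg protein. Mean of three determinations (±15%).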

[13] = Ratio of cellular uptake in CHO cells to that of CHO-MG cells at 10 uM; assay type: functional
CHO-MG [14] = experiment: Cellular uptake of conjugates in CHO-MG cells at a concentration of 1.25 uM (+/-15% SEM); assay type: functional, cell-based; procedure, shortened: as §1
CHO-MG [15] = experiment: In vitro 50% cell growth inhibition by the compound in CHO-MG cells; assay type: functional, cell-based; conditions: Cricetulus griseus; procedure, shortened: as §2
L1210 [16] = experiment: Cellular uptake of conjugates in L1210 cells (control) at a concentration of 0.5 uM (+/-15% SEM); assay type: functional, cell-based; conditions: Mus musculus; procedure, shortened: as §4
L1210 [17] = experiment: Cellular uptake of conjugates in L1210 cells (control) at a concentration of 1 uM (+/-15% SEM); assay type: functional, cell-based; conditions: Mus musculus; procedure, shortened: as §4
CHO-MG [18] = experiment: In vitro 25% cell growth inhibition by the compound in CHO-MG cells with 5 mM DFMO addition; assay type: functional; conditions: Cricetulus griseus
Procedure, shortened: (§7)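 CHO or CHO-MG cells were plated at 2 × 10^3 cells/mL and incubated overnight. Conjugates and 5 mM DFMO were then added together, with 2 mM aminoguanidine present, for 48 h. MTT absorbance at 540 nm was expressed relative to DFMO-treated controls. The value is the concentration inhibiting growth 25% or 50%.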

CHO [19] = experiment: In vitro 25% cell growth inhibition by the compound in CHO cells; assay type: functional; conditions: Cricetulus griseus; procedure, shortened: as §2
CHO [20] = experiment: In vitro 50% cell growth inhibition by the co mpound in CHO cells with 5 mM DFMO addition; assay type: functional, cell-based; conditions: Cricetulus griseus; procedure, shortened: as §7
[21] = Ratio of cellular uptake in CHO cells to that of CHO-MG cells.; assay type: functional
CHO-MG [22] = experiment: In vitro 50% cell growth inhibition by the compound in CHO-MG cells with 5 mM DFMO addition; assay type: functional, cell-based; conditions: Cricetulus griseus; procedure, shortened: as §7
L1210 [23] = experiment: Cellular uptake of conjugates in L1210 cells pretreated with 5 mM DFMO at a concentration of 2 uM (+/-15% SEM); assay type: functional, cell-based; conditions: Mus musculus; procedure, shortened: as §6
L1210 [24] = experiment: Cellular uptake of conjugates in L1210 cells pretreated with 5 mM DFMO at a concentration of 0.5 uM (+/-15% SEM); assay type: functional, cell-based; conditions: Mus musculus; procedure, shortened: as §6
L1210 [25] = experiment: Cellular uptake of conjugates in L1210 cells (control) at a concentration of 2 uM (+/-15% SEM); assay type: functional, cell-based; conditions: Mus musculus; procedure, shortened: as §4
L1210 [26] = experiment: Cellular uptake of conjugates in L1210 cells in presence of 500 uM SPD at a concentration of 1 uM (+/-15% SEM); assay type: functional, cell-based; conditions: Mus musculus
Procedure, shortened: (§8)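 Same as the L1210 uptake assay: seeded at 2 × 10^5 cells/mL, conjugate plus 500 μM spermidine added together at seeding, 24 h exposure. Extraction in HClO4/NaCl, fluorimetric quantitation, normalized to protein. Mean of three determinations (±15%).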

L1210 [27] = experiment: Cellular uptake of conjugates in L1210 cells in presence of 500 uM SPD at a concentration of 2 uM (+/-15% SEM); assay type: functional, cell-based; conditions: Mus musculus; procedure, shortened: as §8
L1210 [28] = experiment: Cellular uptake of conjugates in L1210 cells in presence of 500 uM SPD at a concentration of 0.5 uM (+/-15% SEM); assay type: functional, cell-based; conditions: Mus musculus; procedure, shortened: as §8
CHO-MG [29] = experiment: Cellular uptake of conjugates in CHO-MG cells at a concentration of 0.5 uM (+/-15% SEM); assay type: functional, cell-based; conditions: Cricetulus griseus; procedure, shortened: as §1
L1210 [30] = experiment: Cellular uptake of conjugates in L1210 cells pretreated with 5 mM DFMO at a concentration of 1 uM (+/-15% SEM); assay type: functional, cell-based; conditions: Mus musculus; procedure, shortened: as §6
CHO-MG [31] = experiment: In vitro 25% cell growth inhibition by the compound in CHO-MG cells; assay type: functional, Cricetulus griseus; conditions: Cricetulus griseus, CHO-MG; read-out: IC25; procedure, shortened: as §2
CHO [32] = experiment: In vitro 25% cell growth inhibition by the compound in CHO cells with 5 mM DFMO addition; assay type: functional; conditions: Cricetulus griseus; procedure, shortened: as §7
CHO [33] = experiment: Cellular uptake of conjugates in CHO cells at a concentration of 0.5 uM (+/-15% SEM); assay type: functional, cell-based; conditions: Cricetulus griseus; procedure, shortened: as §1

- IC50 (L1210 [8]): 2200 nM
- IC50 (L1210 [11]): 18000 nM
Compound: Cl.NCCCNCCCCNCCCNCCCCNC(=O)c1c2ccccc2nc2ccccc12
- Uptake (nM (mg of protein)-1) (CHO [1]): 0.018
- IC50 (CHO [2]): 17000 nM
- Uptake (nM (mg of protein)-1) (CHO-MG [3]): 0.172
- IC25 (L1210 [4]): 160 nM
- Ki (L1210 [5]): 83 nM
- Uptake (nM (mg of protein)-1) (CHO [6]): 0.183
- Uptake (nM (mg of protein)-1) (L1210 [7]): 0.561
- Concentration for 50% ethidium displacement from DNA (C50) (Nucleic Acid): 120 nM
- IC25 (L1210 [9]): 10000 nM
- Ratio [10]: 1.4
- Uptake (nM (mg of protein)-1) (L1210 [12]): 0.85
- Ratio [13]: 1.1
- Uptake (nM (mg of protein)-1) (CHO-MG [14]): 0.013
- IC50 (CHO-MG [15]): 21000 nM

- IC50 (L1210 [8]): 900 nM
- IC50 (L1210 [11]): 2800 nM
Compound: Cl.NCCCNCCCCNCCCNCCCNc1c2ccccc2nc2ccccc12
- Uptake (nM (mg of protein)-1) (L1210 [16]): 0.186
- Uptake (nM (mg of protein)-1) (L1210 [17]): 0.307
- IC50 (CHO [2]): 2300 nM
- IC25 (L1210 [4]): 140 nM
- Ki (L1210 [5]): 129 nM
- IC25 (CHO-MG [18]): 2500 nM
- IC25 (CHO [19]): 900 nM
- IC50 (CHO [20]): 1300 nM
- Ratio [21]: 3.1
- IC50 (CHO-MG [22]): 7300 nM
- Concentration for 50% ethidium displacement from DNA (C50) (Nucleic Acid): 110 nM
- Uptake (nM (mg of protein)-1) (L1210 [23]): 1.58
- Uptake (nM (mg of protein)-1) (L1210 [24]): 0.496
- Uptake (nM (mg of protein)-1) (L1210 [25]): 0.717
- Uptake (nM (mg of protein)-1) (L1210 [26]): 0.188
- IC25 (L1210 [9]): 1400 nM
- Uptake (nM (mg of protein)-1) (L1210 [27]): 0.553
- Uptake (nM (mg of protein)-1) (L1210 [28]): 0.053
- Uptake (nM (mg of protein)-1) (CHO-MG [29]): 0.054
- Uptake (nM (mg of protein)-1) (L1210 [30]): 0.728
- IC25 (CHO-MG [31]): 1800 nM
- IC25 (CHO [32]): 320 nM
- Uptake (nM (mg of protein)-1) (CHO [33]): 0.167
- IC50 (CHO-MG [15]): 6100 nM
